A word on the IC50: it is the concentration that inhibits the measured activity by half. Low values mean higher potency, high ones lower potency.

Active and inactive are the calls of the source. No cut-off for these calls is given here.

Assay [1] concerns Streptomyces. Description: Antibacterial activity against Streptomyces 85E assessed as bald phenotype at 5 ug/disk after 30 hrs by hyphae formation inhibition assay. In kind it is functional. As to conditions: read-out: IZ. The gist of the method:
(§1)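 Mycelial fragments spread on minimal medium ISP 4 agar to form a lawn; compound-impregnated 6 mm paper disks placed on surface; incubated 30 h at 30 °C. Zone diameter recorded as clear (growth and sporulation inhibited) or bald (substrate hyphae without aerial hyphae); >9 mm counted active. Stocks in DMSO or methanol; solvent negative control, surfactin positive control.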

In assay [2] the test system is Streptomyces. The assay is described as follows: Antibacterial activity against Streptomyces 85E assessed as bald phenotype at 2.5 ug/disk after 30 hrs by hyphae formation inhibition assay. As to conditions: read-out: IZ. In kind it is functional. In a few lines:
as §1

Assay [3] relates to Streptomyces. The assay is described as follows: Antibacterial activity against Streptomyces 85E assessed as bald phenotype at 20 ug/disk after 30 hrs by hyphae formation inhibition assay. In kind it is functional. As to conditions: read-out: IZ. The gist of the method: as §1
Assay [4] deals with Streptomyces. Description: Antibacterial activity against Streptomyces 85E assessed as bald phenotype at 10 ug/disk after 30 hrs by hyphae formation inhibition assay. In kind it is functional. As to conditions: read-out: IZ. In a few lines:
as §1

Assay [5] deals with MCF7. The assay is described as follows: Antiproliferative activity against human MCF7 cells. In kind it is functional, cell-based. The gist of the method:
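MCF-7 cells grown in IMEM with 5% FBS and penicillin/streptomycin at 37 °C, 5% CO2, plated in 96-well plates with compounds in DMSO at five concentrations. After 2 days, glutaraldehyde-fixed, crystal violet-stained, dye solubilised in Triton X-100, A560 minus A405 read. % growth relative to day-0 and DMSO wells; IC50 read graphically from dose–response curve, triplicate.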

For assay [6], the system named is Streptomyces. Description: Antibacterial activity against Streptomyces 85E assessed as clear zone at 20 ug/disk after 30 hrs by hyphae formation inhibition assay. It is filed as functional. To be noted: read-out: IZ. The gist of the method:
as §1

The test system of assay [7] is Streptomyces. Description: Antibacterial activity against Streptomyces 85E assessed as clear zone at 10 ug/disk after 30 hrs by hyphae formation inhibition assay. In kind it is functional. To be noted: read-out: IZ. The gist of the method:
as §1

For assay [8], the system named is Streptomyces. Description: Antibacterial activity against Streptomyces 85E assessed as clear zone at 2.5 ug/disk after 30 hrs by hyphae formation inhibition assay. It is filed as functional. As to conditions: read-out: IZ. The gist of the method: as §1
In assay [9] the test system is Streptomyces. The assay is described as follows: Antibacterial activity against Streptomyces 85E assessed as clear zone at 5 ug/disk after 30 hrs by hyphae formation inhibition assay. It is filed as functional. As to conditions: read-out: IZ. The gist of the method: as §1
Assay [10] relates to MCF7. The assay is described as follows: Cytotoxicity against human MCF7 cells at >10 uM. In kind it is functional, cell-based.
Assay [11] relates to MCF7. Description: Cell cycle arrest in human MCF7 cells by accumulation at G1 phase at 10 uM by flow cytometry. It is filed as functional, cell-based. The gist of the method:
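MCF-7 cells, 1 × 10^5 per well, held 2 days in serum-free, antibiotic-free, phenol red-free IMEM to induce G1 arrest. Compound or DMSO added 30 min before FBS to 5% final; serum-free wells as negative controls; U0126 50 µM comparator. After 24 h, cells fixed in ice-cold 80% ethanol, propidium iodide stained, phases measured by flow cytometry; n = 3.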
Background: In flow cytometry, cells or beads pass a laser one at a time.

For `COc1c(O)c(Oc2ccc(Br)cc2Br)c(Br)c(Br)c1Br`, the zone of inhibition at 5 µg/disc in assay [1] amounted to 11 mm. The zone of inhibition at 2.5 µg/disc in [2] came to 10 mm. Moreover, the zone of inhibition at 20 µg/disc in assay [3] was determined as 12 mm. Moreover, in assay [4], the zone of inhibition at 10 µg/disc is 12 mm. 8.69 µM corresponded to half-maximal inhibition in [5] (IC50).
Consider `Oc1c(Br)c(Br)cc(Br)c1Oc1ccc(Br)cc1Br`, for which the zone of inhibition at 5 µg/disc in assay [1] turned out to be 11 mm. In addition, the zone of inhibition at 2.5 µg/disc in assay [2] stood at 10 mm. In [3], the zone of inhibition at 20 µg/disc was 14 mm. Also, the zone of inhibition at 10 µg/disc in [4] was 13 mm. Further, half-maximal inhibition in [5] (IC50) required 7.52 µM.
As to `Oc1c(Br)cc(Br)c(Br)c1Oc1ccc(Br)cc1Br`, in [1], the zone of inhibition at 5 µg/disc was 15 mm. In assay [2], the zone of inhibition at 2.5 µg/disc stood at 13 mm. The zone of inhibition at 20 µg/disc is 3 mm in [3] and 12 mm in [6]. In addition, the zone of inhibition at 10 µg/disc in assay [4] was found to be 2 mm; in assay [7] it was 12 mm. This compound gave a concentration for half-maximal inhibition (IC50) in assay [5] of 8.73 µM.
Consider `Oc1c(Br)c(Br)cc(Br)c1Oc1ccccc1Br`, for which the zone of inhibition at 2.5 µg/disc in [8] was 12 mm. In addition, the zone of inhibition at 5 µg/disc in assay [9] worked out at 13 mm. Moreover, the zone of inhibition at 20 µg/disc in assay [6] stood at 20 mm. The zone of inhibition at 10 µg/disc in assay [7] amounted to 18 mm. For the same compound, in [5], the half-inhibitory concentration (IC50) is 6.96 µM.
`Oc1c(Br)cc(Br)cc1Oc1ccc(Br)cc1Br`: the zone of inhibition at 5 µg/disc in assay [1] was 12 mm. In assay [2], the zone of inhibition at 2.5 µg/disc is 10 mm. Also, the zone of inhibition at 10 µg/disc in assay [4] was determined as 13 mm. In assay [6], the zone of inhibition at 20 µg/disc stood at 13 mm. In [5], this compound gave an IC50 of 8.9 µM.
For the compound `Oc1c(Br)c(Br)c(Br)c(Br)c1Oc1ccc(Br)cc1Br`, in [1], the zone of inhibition at 5 µg/disc was 12 mm. Also, the zone of inhibition at 2.5 µg/disc in assay [2] came out at 12 mm. The zone of inhibition at 20 µg/disc in assay [6] is 15 mm. For the same compound, the zone of inhibition at 10 µg/disc in [7] amounted to 13 mm. The compound further displayed an IC50 in [5] of 9.48 µM.
As for `Oc1c(Oc2ccc(Br)cc2Br)ccc(Br)c1Br`, the zone of inhibition at 5 µg/disc in [1] was found to be 13 mm. The zone of inhibition at 2.5 µg/disc in assay [2] turned out to be 10 mm. Besides, the zone of inhibition at 10 µg/disc in assay [4] came to 14 mm. In addition, in [6], the zone of inhibition at 20 µg/disc came out at 13 mm. In assay [5], this compound showed an IC50 of 7.23 µM.
In the case of `Oc1cc(Br)cc(Br)c1Oc1ccc(Br)cc1Br`, the zone of inhibition at 2.5 µg/disc in [8] is 13 mm. The result in assay [10] and in assay [11] was Active. In assay [9], the zone of inhibition at 5 µg/disc worked out at 16 mm. Further, the zone of inhibition at 20 µg/disc in assay [6] was found to be 20 mm. Also, the zone of inhibition at 10 µg/disc in assay [7] is 17 mm. The compound also showed an IC50 in assay [5] of 2.84 µM.
Consider `Oc1c(Br)ccc(Br)c1Oc1ccc(Br)cc1Br`, for which the zone of inhibition at 5 µg/disc in assay [1] turned out to be 11 mm. For the same compound, the zone of inhibition at 2.5 µg/disc in [2] came to 10 mm. Moreover, the zone of inhibition at 20 µg/disc in [6] is 14 mm. For the same compound, the zone of inhibition at 10 µg/disc in assay [7] stood at 13 mm. In [5], this compound returned an IC50 of 6.89 µM.

For the origin of these results see ChEMBL document CHEMBL1144761, “Bioactive polybrominated diphenyl ethers from the marine sponge Dysidea sp” (J Nat Prod, 2008).
